ADAM10 inh – human ADAM10 inhibitors, primary screen, biochemical, QFRET, HTS; inhibition, % at 7 µM; 370,000 tested, 0.62% active; Disintegrin and metalloproteinase domain-containing protein 10 (Homo sapiens), O14672; recombinant ADAM10, EDANS/DABCYL FRET peptide cleavage, 3 h;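 active = inhibition above a per-campaign cutoff equal to the mean of compounds falling between control-based bounds plus 3 SD, cut at about 20% in these data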
Tb MetRS inh – T. brucei MetRS inhibitors, primary screen, biochemical, luminescence; methionyl-tRNA synthetase (Trypanosoma brucei brucei); purified T. brucei MetRS, ATP depletion, Kinase-Glo luminescence; inhibition, % at 11.9 µM; 360,000 tested, 0.4% active; AID 624268, 2012;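 active = inhibition above a per-plate cutoff of the control wells' mean inhibition plus 3 SD, cut at about 5.5% in these data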
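technique = Kinase-Glo luminescence, ATP depletion format | system = purified MetRS (methionyl-tRNA synthetase) enzyme from Trypanosoma brucei | timing = 15 min preincubation, 2 h reaction, all 25 °C | evaluation = percent inhibition versus plate control medians | dosing = single dose, 11.9 µM final nominal, 0.9% final DMSO | also added = substrates ATP, L-methionine and bulk Escherichia coli tRNA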
PLC-beta3 inh – human PLC-beta3 inhibitors, primary screen, biochemical, fluorescence. inhibition, % at 12.2 µM. 1-phosphatidylinositol 4,5-bisphosphate phosphodiesterase beta-3 (Homo sapiens), Q01970. 370,000 tested, 0.18% active. Purified PLC-beta3, fluorogenic substrate. AID 720704, 2013
ADAM17 inh – ADAM17 inhibitors, primary screen, biochemical, QFRET | recombinant ADAM17, EDANS/DABCYL FRET peptide cleavage | inhibition, % at 6.95 µM | 370,000 tested, 0.83% active;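 active = inhibition above the mean of compounds lying between control limits plus 3 SD, set per campaign, cut at about 8.5% in these data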
Target sequence (P78536 215-824 limits assumed): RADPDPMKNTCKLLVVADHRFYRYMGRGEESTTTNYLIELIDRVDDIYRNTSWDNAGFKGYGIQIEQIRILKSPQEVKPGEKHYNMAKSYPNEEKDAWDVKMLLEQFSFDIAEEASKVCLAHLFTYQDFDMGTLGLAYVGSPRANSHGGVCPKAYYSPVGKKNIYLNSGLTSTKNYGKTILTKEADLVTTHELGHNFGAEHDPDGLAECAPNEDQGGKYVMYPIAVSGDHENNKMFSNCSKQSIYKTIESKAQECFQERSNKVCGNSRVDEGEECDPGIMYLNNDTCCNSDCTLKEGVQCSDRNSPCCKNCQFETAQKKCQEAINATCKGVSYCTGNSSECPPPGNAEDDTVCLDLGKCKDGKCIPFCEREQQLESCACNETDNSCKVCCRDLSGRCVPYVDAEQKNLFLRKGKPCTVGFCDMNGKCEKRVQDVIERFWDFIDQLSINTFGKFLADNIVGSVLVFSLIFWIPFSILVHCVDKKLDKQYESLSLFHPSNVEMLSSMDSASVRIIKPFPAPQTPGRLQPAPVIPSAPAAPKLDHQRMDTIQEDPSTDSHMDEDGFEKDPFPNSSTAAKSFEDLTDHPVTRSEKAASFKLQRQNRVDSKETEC
PLC-gamma1 inh – PLC-gamma1 enzyme inhibitors, primary screen, biochemical, fluorescence, purified enzyme; AID 720700, 2013; inhibition, % at 12.2 µM; 370,000 tested, 0.84% active; fluorogenic substrate; 1-phosphatidylinositol 4,5-bisphosphate phosphodiesterase gamma-1 (Homo sapiens), P19174; in the data active = inhibition above about 9.5%
PLCg1 ctr – PLC-gamma1 enzyme inhibitors, counter-screen for PLC-beta3 inhibitor project, biochemical, fluorescence; shares compounds with PLC-gamma1 inh; purified PLC-gamma1, fluorogenic substrate; inhibition, % at 12.3 µM; 3,300 tested, 3.1% active; AID 743258, 2014; in the data active = inhibition above about 9.5%
PLCb3 confirm – PLC-beta3 inhibitor confirmation, biochemical, fluorescence, purified enzyme; shares compounds with PLC-gamma1 inh; fluorogenic substrate fluorescence; inhibition, % at 12.3 µM; 3,300 tested, 1% active; AID 743261, 2014
Of the large screens only hits and unclear results are named; the others gave an inactive call (follow-up assays come after a bar, where shown). The list is not random: actives were taken first. Their share in the collection is about 2.3%. Rule as the data show it, unless noted: active = inhibition above about 11%; inactive = the rest.

CCOC(=O)N1CCN(Cc2nc3cc(NC(=O)C(C)C)ccc3n2C)CC1	PLC-gamma1 inh 12 | PLCg1 ctr inactive | PLCb3 confirm inactive
O=C(CCc1nnc(Cc2c[nH]c3ccccc23)o1)NC1CCCC1	PLC-gamma1 inh 11.7 | PLCg1 ctr inactive | PLCb3 confirm inactive
CCOc1ccc(CCNC(=O)CSCC(=O)Nc2cccc(C)c2)cc1OCC	none
CCN(CC)c1ccc(C(=O)NNC(=O)CNC(=O)c2ccco2)cc1	none
Cc1ccc(-c2nnc3sc(C4COc5ccccc5O4)nn23)cc1 (stereo unspecified)	none
O=C(COC(=O)C1CC2C=CC1C2)Nc1cccc(S(=O)(=O)N2CCCCCC2)c1 (stereo unspecified)	none
CCOC(=O)c1c(NC(=O)COC(=O)c2ccccc2NC)sc(C(=O)N(C)C)c1C	none
Cn1cc(/C=N/NC(N)=S)c2ccccc21	PLC-gamma1 inh 10 | PLCg1 ctr inactive | PLCb3 confirm inactive
O=C(NCCN1CCOCC1)Nc1ccc(Cl)cc1	PLC-gamma1 inh 12 | PLCg1 ctr inactive | PLCb3 confirm inactive
O=C(COc1ccc(S(=O)(=O)N2CCCC2)cc1Cl)NC1CCCC1	PLC-gamma1 inh 13 | PLCg1 ctr inactive | PLCb3 confirm inactive
O=C1C(=Cc2ccco2)CCCC1=Cc1ccco1	none
Cc1onc(-c2ccccc2)c1NC(=O)N(CCC(=O)O)Cc1ccccc1	none
COc1ccc(NC(=O)N(C)C[C@H]2Oc3c(NC(=O)c4ccncc4)cccc3C(=O)N([C@H](C)CO)C[C@@H]2C)cc1	none
CCCC(=O)NC1CCc2cc(OC)c(OC)c(OC)c2-c2ccc(OC)c(=O)cc21 (stereo unspecified)	none
Cc1cccc(C)c1NC(=O)c1cnccn1	none
CCCn1cc(CN2CCC(n3nccc3NC(=O)c3ccc4c(c3)OCO4)CC2)c(C)n1	none
Cc1ccccc1NS(=O)(=O)c1ccc2c(c1)CCC(=O)N2	PLC-gamma1 inh 13 | PLCg1 ctr inactive | PLCb3 confirm inactive
CN(C)c1ccc(CC(=O)N2CCCCC2c2cc(C(=O)Nc3cccc(C#N)c3)no2)cc1 (stereo unspecified)	none
CNc1ncc(C(=O)C(C)(C)C)s1	PLC-gamma1 inh 11.4 | PLCg1 ctr inactive | PLCb3 confirm inactive
COc1ccc(S(=O)(=O)NCCN2CCOCC2)cc1[N+](=O)[O-]	none
NC(N)=NC(N)=Nc1ccc(SC(F)(F)F)cc1	PLC-gamma1 inh 11 | PLCg1 ctr inactive | PLCb3 confirm inactive
N#Cc1cccc(NC(=O)CN2CCN(Cc3ccccc3)CC2)c1	none
CCOC(=O)c1c(C2COc3ccccc3O2)csc1NC(=O)c1ccccc1 (stereo unspecified)	PLC-gamma1 inh 12 | PLCg1 ctr inactive | PLCb3 confirm inactive
CN(C)C(=O)CSc1nnc(CCN)o1	PLC-gamma1 inh 13 | PLCg1 ctr inactive | PLCb3 confirm inactive
Cc1ccc(C(=O)NCCN2C3=NC[C@@H](Cc4ccccc4)N3C[C@H]2Cc2ccc(O)cc2)cc1Br	PLC-gamma1 inh 9.9 | PLCg1 ctr inactive | PLCb3 confirm inactive
C=CCNC(=O)C1COc2ccccc2O1 (stereo unspecified)	none
CC1OC2(OC1C)C(=O)Nc1ccccc12 (stereo unspecified)	none
COc1cccc(C(=O)N2CCOCC2)c1	PLC-gamma1 inh 11 | PLCg1 ctr inactive | PLCb3 confirm inactive
Cc1cccc(Nc2nnc(SCc3cn4ccsc4n3)s2)c1	PLC-gamma1 inh 10 | PLCg1 ctr inactive | PLCb3 confirm inactive
CN(CCc1ccccn1)C1CCCN(S(=O)(=O)c2ccc(F)c(Cl)c2)C1 (stereo unspecified)	PLC-gamma1 inh 11 | PLCg1 ctr inactive | PLCb3 confirm inactive
CCOC(=O)c1csc(-c2sccc2Br)n1	PLC-gamma1 inh 14 | PLCg1 ctr inactive | PLCb3 confirm inactive
COc1cc(/C=C(\C#N)C(=O)c2ccc(O)c(O)c2)cc(I)c1O	PLC-gamma1 inh 10 | PLCg1 ctr inactive | PLCb3 confirm inactive
Cc1ccc(Cn2nnnc2CN2CCC(NC(=O)c3ccc(Br)cc3)CC2)cc1	none
CCOc1ccc2nc(C)cc(Nc3cccc([N+](=O)[O-])c3)c2c1	PLC-gamma1 inh 11 | PLCg1 ctr inactive | PLCb3 confirm inactive
Cc1ccc(CNC(=O)Cn2cccc2C(=O)c2ccccc2)cc1	PLC-gamma1 inh 12 | PLCg1 ctr inactive | PLCb3 confirm inactive
CCOC(=O)CNC(=O)C1(NC(=O)CNC(=O)OCc2ccccc2)CCCC1	PLC-gamma1 inh 10.2 | PLCg1 ctr inactive | PLCb3 confirm inactive
CCOC(=O)C1CCN(C(=O)CN2C(=O)C(CC)Oc3ccccc32)CC1 (stereo unspecified)	none
Cc1c(NC(=O)C2CCCN2S(=O)(=O)c2ccccc2)c(=O)n(-c2ccccc2)n1C (stereo unspecified)	PLC-beta3 inh 13 | PLCg1 ctr inactive | PLCb3 confirm inactive
COc1ccc(NC(=O)CCN2CCCCCC2)cc1	PLC-gamma1 inh 11 | PLCg1 ctr inactive | PLCb3 confirm inactive
COc1ccc(CCNC(=O)CN2C(=O)COc3ccc(S(=O)(=O)N4CCOCC4)cc32)cc1OC	PLC-gamma1 inh 11 | PLCg1 ctr inactive | PLCb3 confirm inactive
O=C(NCc1ccc2c(c1)OCO2)c1ccc(CSCc2ccc(Cl)cc2)o1	none
CCn1c(SCC(=O)Nc2ccccc2OC)nc2ccccc2c1=O	PLC-gamma1 inh 11.1 | PLCg1 ctr inactive | PLCb3 confirm inactive
CCOC(=O)N1CCN(C(=O)C[C@@H]2C[C@@]3(C(=O)OCC)CCCC=C3N(CCc3ccc(OC)c(OC)c3)C2=O)CC1	none
O=C(NCc1ccccc1)C(c1ccc(Cl)cc1)N(C(=O)c1csnn1)C1CC1 (stereo unspecified)	none
C/C=C\C=C\C(=O)N1CC2(CC(c3cccc(NC(=O)CC(c4ccccc4)c4ccccc4)c3)=NO2)C[C@H]1C(N)=O (stereo partly specified)	none (no result: ADAM10 inh, PLC-beta3 inh, ADAM17 inh, PLC-gamma1 inh)
CNC(=O)C1=C(C)n2c(nc3ccccc32)NC1c1ccc(OC)cc1 (stereo unspecified)	none
Cc1ccc(CS(=O)Cc2ccc(C(=O)N3CCN(c4ccc(F)cc4)CC3)o2)cc1 (stereo unspecified)	PLC-gamma1 inh 12 | PLCg1 ctr inactive | PLCb3 confirm inactive
C=C(C)COc1ccc(-c2n[nH]c(C)c2-c2ccc(OC)c(OC)c2)c(O)c1	none
